Lipid droplet – modulators of hepatic lipid droplet formation | AML12 mouse hepatocytes, oleate lipid droplets, BODIPY imaging | inhibition, % at 6.5 µM | actives 0.4% (n = 240,000);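 active means lipid droplet intensity inhibited by at least 50%, with more than 500 cells counted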
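Test system: AML12 hepatocytes (mouse); reagent: oleate loading, 100 µM; dosing: one dose, 6.5 µM compound; incubation: overnight exposure; signal: fluorescence imaging, 20x objective, two fields per well; read-out basis: % inhibition of corrected integrated BODIPY droplet signal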
H9c2 TAG inh – inhibitors of triacylglycerol accumulation; inhibition, % at 12.5 µM; H9c2 cells, Nile Red lipid (TAG) fluorescence; cells loaded with 200 µM oleic acid; AID 651582; actives 0.66% (n = 230,000);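 active means pattern-corrected inhibition of lipid staining of at least 50% with the nuclear-stain viability signal not falling by more than 50%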;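 further: 0% = DMSO wells and 100% = triacsin C control wells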
Jurkat NFkB inh – inhibitors of the PMA/ionomycin-induced NF-kB reporter in Jurkat cells; PMA/ionomycin-induced NF-kB luciferase reporter, luminescence; inhibition, % at 4 µM; actives 0.53% (n = 330,000); AID 435003; in the data active means inhibition above about 50%
697 NFkB inh – inhibitors of the PMA/ionomycin-induced NF-kB reporter in 697 B cells | AID 435022 | 697 B-cell NF-kB luciferase reporter, 16 h | actives 0.33% (n = 330,000) | inhibition, % at 4 µM; in the data active means inhibition above about 35%
hiPSC survival – enhancers of human iPSC single-cell survival; hiPSC single-cell survival, ATPlite luminescence; 100% = ROCK inhibitor wells, 0% = DMSO; actives 0.044% (n = 360,000); survival enhancement, % at 20 µM; in the data active means survival enhancement above about 18%;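 further: cells exposed to compounds for 16 hours before the ATP read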
Gli-Sufu antag – blocks Gli-Sufu signaling in a luciferase reporter. Sufu-KO-LIGHT fibroblasts, Gli luciferase reporter luminescence. inhibition, % at 5 µM. actives 0.74% (n = 340,000). AID 588413;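 active means inhibition above about 55%, limit read from the data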;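 further: 0% = DMSO-treated cells and 100% = wells with medium but no cells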
Jurkat NFkB conf – lowers PMA/ionomycin-induced NF-kB signal in Jurkat cells; shares compounds with Jurkat NFkB inh; Jurkat NF-kB luciferase, 16 h; inhibition, % at 4 µM; actives 27% (n = 2,700); AID 435020;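 active means inhibition reaching about 45% at 4 µM in either replicate, limit read from the data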;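 further: plate controls were PMA/ionomycin stimulated DMSO wells for no effect and unstimulated DMSO wells for full effect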
* hit, by the source's call; . = no result given. Hits are enriched below; roughly 1.8% of the tested compounds scored in any of these assays.

SMILES | Lipid droplet | H9c2 TAG inh | Jurkat NFkB inh | 697 NFkB inh | hiPSC survival | Gli-Sufu antag | Jurkat NFkB conf
CCOC(=O)N1CCC(N(CCOC)C(=O)Nc2ccc(CC)cc2)CC1 | 16 | . | -1 | -3 | -3 | 0 | .
Cc1ccc2nc(NC(=O)c3ccc(Cl)s3)sc2c1 | . | 13 | -162 | -215 | -3 | -108 | -140
COc1cccc(N2CCN(C(=O)c3cn(Cc4ccccc4)nc3-c3cccnc3)CC2)c1 | . | 24 | 61* | -45 | 0 | 2 | 40
COc1ccccc1C(=O)NCCC(=O)NCc1cccs1 | . | -8 | -4 | -8 | 0 | 3 | .
Cc1ccc2nc(NC(=O)c3ccc4c(c3)OCO4)sc2c1 | . | . | -152 | -230 | -2 | -101 | -135
O=C(OCCNc1ncc(C(F)(F)F)cc1Cl)c1ccc(S(=O)(=O)N2CCOCC2)cc1 | . | . | 3 | 14 | 0 | 6 | .
c1ccc(-c2cc(-c3ccccc3)on2)cc1 | 12 | -5 | -209 | -206 | -1 | -72 | -151
CCCOC(=O)c1cc(NC(=O)/C=C/c2ccccc2)ccc1O | -2 | . | 4 | -8 | 1 | . | .
Cc1occc1-c1nnc(SCC(=O)NC2CC2)n1C(C)C | -2 | -7 | 11 | -16 | 0 | -11 | .
COc1ccc(N2CCN(C(C)C(=O)N3CCc4ccccc43)CC2)cc1 (stereo unspecified) | -29 | . | -35 | -18 | 1 | -13 | .
CC(=O)O[C@H]1C(=O)[C@@]2(C)[C@H]([C@H](OC(=O)c3ccccc3)[C@]3(O)C[C@H](OC(=O)[C@H](O)C(NC(=O)c4ccccc4)c4ccccc4)C(C)=C1C3(C)C)[C@]1(OC(C)=O)CO[C@@H]1C[C@@H]2O (stereo partly specified) | -57 | 62 | 59* | -27 | -3 | 29 | 60*
OCCCNc1ncnc2c1cnn2-c1ccc(Cl)cc1 | -13 | . | -153 | -135 | -1 | -36 | -102
COc1ccc(NC(=O)c2ccc([N+](=O)[O-])cc2[N+](=O)[O-])c(OC)c1 | 3 | -12 | -5 | -25 | -1 | -4 | .
CCOC(=O)c1c(-c2ccccc2)oc2ccc(OCC(O)CNCCN(C)C)cc12 (stereo unspecified) | -39 | . | 56* | 7 | 0 | 14 | 13
CCOC(=O)c1sc(=NC(=O)c2ccc(Cl)s2)n(C)c1C | 2 | -8 | -206 | -153 | 0 | -57 | -83
COc1cccc(-c2cc(C(=O)Nc3cccc(O)c3)no2)c1 | . | . | -162 | 1 | -4 | -63 | -133
CCCCn1cnc2c(c(-c3ccccc3)c(-c3ccccc3)n2Cc2ccco2)c1=N | -1 | 7 | 81* | -7 | 0 | 3 | 4
CC(C)c1ccc(NC(=S)N2CCN(S(=O)(=O)c3ccccc3)CC2)cc1 | -4 | -1 | -2 | -5 | 0 | 1 | .
Cc1ccnc2c1ccc1cccnc12 | . | 13 | 69* | -14 | 0 | 92* | 64*
CCOc1ccccc1NC(=O)c1ccc2c(=O)n3c(nc2c1)CCCCC3 | -8 | . | -5 | -31 | 0 | 17 | .
COc1ccc(C)cc1NC(=O)CSc1ccc(-c2ccccn2)nn1 | 26 | -29 | 53* | -5 | 0 | 12 | 20
NC(=O)CC(NC(=O)Cc1ccc(Br)cc1)c1ccc(NCC2CC2)c([N+](=O)[O-])c1 (stereo unspecified) | 21 | 13 | 51* | 8 | -3 | 15 | 24
Cc1nc2ccc(C(=O)N3c4ccccc4CC3C)cc2s1 (stereo unspecified) | 6 | 5 | 55* | -75 | 0 | 3 | 14
CC(C)(C)OC(=O)NCCCCCNC(=O)c1[nH]cnc1C(=O)NC1CCN(C(=O)OC(C)(C)C)CC1 | . | 3 | 13 | -4 | -1 | 22 | .
COC(=O)c1ccc(N2CCOCC2)c(NC(=O)c2ccco2)c1 | 23 | 15 | 4 | 20 | 0 | -5 | .
SMILES | Lipid droplet | H9c2 TAG inh | Jurkat NFkB inh | 697 NFkB inh | hiPSC survival | Gli-Sufu antag | Jurkat NFkB conf
CCc1cc2c(=O)[nH]c(N3CCCC3)nc2s1 | 1 | . | -26 | -17 | -1 | -15 | .
NC(=O)COn1c(SCC(N)=O)nc2ccccc2c1=O | -24 | -2 | -18 | -10 | 0 | 0 | .
COc1ccc(CNC(=O)c2c(C)oc3c2C(=O)c2ccccc2C3=O)cc1 | -14 | 101* | 60* | -16 | -3 | 64* | 59*
COc1ccccc1C(=O)N1CCN(c2cccc(Cl)c2)CC1 | 32 | 22 | 56* | -35 | 0 | 10 | 33
Clc1ccc(CSc2nncn2-c2ccc3c(c2)OCCO3)cc1 | -47 | 5 | 58* | -46 | 0 | 7 | 44
CC(C)Cn1c(N)c(C(=O)COC(=O)c2ccc3c(c2)OCCO3)c(=O)n(C)c1=O | -10 | -14 | 5 | -28 | -1 | 15 | .
Cc1nn(CC(=O)Nc2cccc(S(N)(=O)=O)c2)c(C)c1[N+](=O)[O-] | 30 | . | 3 | -14 | -1 | -1 | .
COc1ccc(S(=O)(=O)c2nnn(-c3cccc(Cl)c3)c2N)cc1 | -7 | -8 | 20 | -4 | 1 | 2 | .
Oc1ccc2ccccc2c1/C=N/Nc1nnc(-c2ncc[nH]2)c2ccccc12 | -44 | -15 | 71* | -7 | -1 | 63* | 77*
CCOC(=O)c1c(NC(=O)CSc2c[nH]c3ccccc23)sc2c1CCC2 | -7 | -48 | 55* | -19 | 2 | 9 | 10
O=C(Nc1ccc(Cl)c(Cl)c1)c1ccccc1 | . | -12 | -188 | -126 | -3 | -74 | -93
CC(C)(C)C(=O)Nc1cc2c3c(c1)CCN3C(=O)CC2 | -1 | . | 3 | 20 | 0 | -61 | .
COc1cccc(-c2cc(C(=O)NC3CCCC3)no2)c1 | -2 | . | -200 | -151 | -2 | -64 | -72
O=C(COC(=O)c1cc2ccccc2oc1=O)Nc1ccc(F)cc1F | -18 | -2 | -36 | 1 | 0 | -12 | .
COc1ccc(CCNC(=O)Cc2ccccc2)cc1OC | -2 | -5 | 2 | 8 | 0 | -2 | .
CCOC(=O)c1sc2nc3c(cc2c1N)COC(C)(CC)C3 (stereo unspecified) | . | . | -212 | -192 | 0 | -151 | -110
NC(Cc1ccc(C(F)(F)F)cc1)c1csc(NC(=O)Nc2ccccc2Oc2ccccc2)n1 (stereo unspecified) | . | 128 | . | . | -5 | . | .
O=C1C=C(c2ccc3ncccc3c2)C[C@@H](c2ccc3c(c2)OCO3)C1 | . | -11 | 70* | -58 | 2 | 9 | 50*
COc1cccc(/C=N/NC(=O)c2cc3c(OC)ccc(OC)c3[nH]2)c1O | . | . | -3 | -35 | 1 | 12 | .
CC(C)Nc1ccc(C(CC(N)=O)NC(=O)c2ccc(Br)cc2)cc1[N+](=O)[O-] (stereo unspecified) | 8 | . | 59* | -3 | -2 | -5 | 45
COc1ccc(OC)c(NC(=O)NCCCCc2ccccc2)c1 | -2 | -16 | 10 | -20 | 0 | -4 | .
Cc1ccc(Nc2nc(N)nc(CCl)n2)c(C)c1 | 6 | 80* | 90* | -152 | -1 | 68* | 4
Cc1cccc(/C=N/Nc2nncc3ccccc23)c1 | 8 | 14 | -168 | -181 | -1 | -6 | -101
Cc1ccc(OCCCNCCO)c(Br)c1 | 0 | -1 | 81* | -8 | 0 | -1 | 35
COC(=O)c1ccc(NC(=S)Nc2ccccn2)cc1 | 18 | . | -164 | -133 | -1 | -8 | -69
